The MIC is the lowest concentration found to suppress growth.

This note sets out measurements from ChEMBL document CHEMBL1649585, “Role of the Mycobacterium tuberculosis P55 efflux pump in intrinsic drug resistance, oxidative stress responses, and growth” (2009).

Each structure is given as a SMILES string. Converted amounts (≈) assume the structure as drawn. The source made the active and inactive calls. The calls are words filed in the database; no cut-off is given here. Where a SMILES comes first, the peptide text is derived from it. Bridges are numbered along the chain shown (N, C = ends). [ ]: non-standard residue; d: D form. The star is where a group is joined. Ileψ(thiazoline)Cys = CC[C@H](C)[C@H](N)C1=N[C@H](C(=O)*)CS1; dOrn = NCCC[C@@H](N)C(=O)O Where only a bound is given, the exact number is not on record here.

Experiment [1] has as its system Mycobacterium tuberculosis variant bovis BCG. Nature of the experiment: Antimicrobial activity against Mycobacterium bovis BCG KOP55 harboring inactivated p55 gene at 5 umol after 14 days by disk diffusion method. Type of experiment: functional. Put shortly: (§1)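 Disc assay on Middlebrook 7H10 agar: lawn spread from a suspension of 10^6 cells/ml, discs carrying the redox compound placed on the lawn, halos recorded after 14 days at 37°C.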
(In general: In agar diffusion tests the substance spreads into inoculated agar from a disc or well.)

For experiment [2] the test system is unchanged. Nature of the experiment: Antimicrobial activity against Mycobacterium bovis BCG P55 at 5 umol after 14 days by disk diffusion method. Type of experiment: functional. Put shortly:
as §1

The test system is the same in experiment [3]. Briefly: Antimicrobial activity against Mycobacterium bovis BCG KOP55 harboring inactivated p55 gene by resazurine microtiter assay. Type of experiment: functional. The conditions noted are these: KOP55, Urine. Put shortly: (§2)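 Resazurin microdilution in liquid medium: serial twofold compound dilutions, plates incubated 8 days at 37°C, then 2 more days after adding resazurin. MIC read from the indicator. Run in triplicate and repeated at least three times.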

Experiment [4] shares this test system. Briefly: Antimicrobial activity against Mycobacterium bovis BCG KOP55 harboring inactivated p55 gene by resazurine microtiter assay in presence of 1 mg/liter CCCP. Type of experiment: functional. The conditions noted are these: KOP55, Urine. An outline of the steps: (§3)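 Resazurin microdilution MIC (serial twofold dilutions, 8 days at 37°C plus 2 days after resazurin) run with a fixed subinhibitory level of efflux pump inhibitor (valinomycin, reserpine or CCCP) present throughout. Triplicate, repeated at least three times.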
(Resazurin is reduced to fluorescent resorufin, in cell work by metabolically active cells.)

Experiment [5] has the same test system. Nature of the experiment: Antimicrobial activity against Mycobacterium bovis BCG KOP55 harboring pPAZ23 carrying p27-p55 operon by resazurine microtiter assay. Conditions: KOP55, Urine. Type of experiment: functional. Put shortly: as §2
For experiment [6] the test system is unchanged. Nature of the experiment: Antimicrobial activity against Mycobacterium bovis BCG KOP55 harboring pPAZ23 carrying p27-p55 operon by resazurine microtiter assay in presence of 1 mg/liter CCCP. The conditions noted are these: KOP55, Urine. Type of experiment: functional. An outline of the steps: as §3
Experiment [7] has the same test system. Nature of the experiment: Antimicrobial activity against Mycobacterium bovis BCG KOP55 harboring inactivated p55 gene by twofold dilution method. Type of experiment: functional. Put shortly:
(§4)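 Agar MIC: log-phase cultures diluted to 10^5 cells/ml, 10 µl spotted onto Middlebrook 7H10 plates with serial twofold antibiotic dilutions. Visible growth scored after 21 days at 37°C. Triplicate, repeated at least three times.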

Experiment [8] has the same test system. Briefly: Antimicrobial activity against Mycobacterium bovis BCG KOP55 harboring pPAZ23 carrying p27-p55 operon by twofold dilution method. Type of experiment: functional. An outline of the steps:
as §4

The test system is the same in experiment [9]. Nature of the experiment: Decrease in intracellular redox potential in Mycobacterium bovis BCG KOP55 harboring inactivated p55 gene assessed as decreased accumulation of formazan at 5 mg/liter after 1 hr by MTT assay. Type of experiment: functional. The arrangement: scale not given: the % may be the effect or the level left. An outline of the steps: (§5)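 MTT reduction as an index of intracellular redox potential: cultures at OD600 0.2 treated with drug or solvent for 1 h at 37°C in quadruplicate wells, MTT (2 mg/ml stock) added, 3 h further incubation. Formazan solubilised with 10% SDS, 30 min shaking, absorbance at 600 nm. Repeated at least three independent times.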
For orientation: Tetrazolium dyes change colour on reduction, which living cells bring about.

For experiment [10] the test system is unchanged. Nature of the experiment: Effect on intracellular redox potential in Mycobacterium bovis BCG KOP55 harboring pPAZ23 carrying p27-p55 operon assessed as accumulation of formazan at 5 mg/liter after 1 hr by MTT assay. Type of experiment: functional, organism-based. An outline of the steps: as §5
Experiment [11] shares this test system. Briefly: Decrease in intracellular redox potential in Mycobacterium bovis BCG KOP55 harboring inactivated p55 gene assessed as decreased accumulation of formazan at 256 mg/liter after 1 hr by MTT assay. The arrangement: scale not given: the % may be the effect or the level left. Type of experiment: functional. An outline of the steps:
as §5

The test system is the same in experiment [12]. Briefly: Effect on intracellular redox potential in Mycobacterium bovis BCG KOP55 harboring pPAZ23 carrying p27-p55 operon assessed as accumulation of formazan at 256 mg/liter after 1 hr by MTT assay. Type of experiment: functional, organism-based. An outline of the steps: as §5
Experiment [13] has the same test system. Nature of the experiment: Antimicrobial activity against Mycobacterium bovis BCG KOP55 harboring inactivated p55 gene at 0.125 umol after 14 days by disk diffusion method. Type of experiment: functional. An outline of the steps:
as §1

The test system is the same in experiment [14]. Briefly: Antimicrobial activity against Mycobacterium bovis BCG P55 at 0.125 umol after 14 days by disk diffusion method. Type of experiment: functional. Put shortly:
as §1

For experiment [15] the test system is unchanged. Briefly: Increase in intracellular redox potential in Mycobacterium bovis BCG KOP55 harboring pPAZ23 carrying p27-p55 operon assessed as increased accumulation of formazan at 64 mg/liter after 1 hr by MTT assay. Type of experiment: functional. Put shortly: as §5
Experiment [16] has the same test system. Briefly: Increase in intracellular redox potential in Mycobacterium bovis BCG KOP55 harboring inactivated p55 gene assessed as increased accumulation of formazan at 64 mg/liter after 1 hr by MTT assay. Type of experiment: functional. An outline of the steps:
as §5

The test system is the same in experiment [17]. Nature of the experiment: Antimicrobial activity against Mycobacterium bovis BCG P55 by resazurine microtiter assay. Type of experiment: functional. The conditions noted are these: P55, Urine. An outline of the steps:
as §2

Experiment [18] shares this test system. Nature of the experiment: Antimicrobial activity against Mycobacterium bovis BCG KOP55 harboring inactivated p55 gene by resazurine microtiter assay in presence of 0.1 mg/liter valinomycin. Conditions: KOP55, Urine. Type of experiment: functional. Put shortly:
as §3

The test system is the same in experiment [19]. Briefly: Antimicrobial activity against Mycobacterium bovis BCG KOP55 harboring inactivated p55 gene by resazurine microtiter assay in presence of 0.5 mg/liter reserpine. Type of experiment: functional. The conditions noted are these: KOP55, Urine. An outline of the steps: as §3
Experiment [20] shares this test system. Briefly: Antimicrobial activity against Mycobacterium bovis BCG KOP55 harboring pPAZ23 carrying p27-p55 operon by resazurine microtiter assay in presence of 0.1 mg/liter valinomycin. Type of experiment: functional. Conditions: KOP55, Urine. An outline of the steps: as §3
For experiment [21] the test system is unchanged. Nature of the experiment: Antimicrobial activity against Mycobacterium bovis BCG KOP55 harboring pPAZ23 carrying p27-p55 operon by resazurine microtiter assay in presence of 0.5 mg/liter reserpine. Type of experiment: functional. The conditions noted are these: KOP55, Urine. Put shortly: as §3

For the compound `OC(CS)C(O)CS` (racemic) [DL-DITHIOTHREITOL], the “inhibition zone (IZ)” value amounted to 30 mm in experiment [1] and 0 mm in [2].
As for `CC[C@H](C)[C@H](N)C1=N[C@H](C(=O)N[C@@H](CC(C)C)C(=O)N[C@H](CCC(=O)O)C(=O)N[C@H](C(=O)N[C@H]2CCCCNC(=O)[C@H](CC(N)=O)NC(=O)[C@@H](CC(=O)O)NC(=O)[C@H](Cc3cnc[nH]3)NC(=O)[C@@H](Cc3ccccc3)NC(=O)[C@H]([C@@H](C)CC)NC(=O)[C@@H](CCCN)NC2=O)[C@@H](C)CC)CS1` [BACITRACIN] ({Ileψ(thiazoline)Cys}-L[dE]IK[dOrn]I[dF]H[dD]N; lactam 4-C), the minimum inhibitory concentration (MIC) in experiment [3] was 16 µg/mL; in [4], 16 µg/mL; in experiment [5], above 256 µg/mL; in experiment [6], above 256 µg/mL.
`N#CC(C#N)=NNc1cccc(Cl)c1` [CARBONYL CYANIDE M-CHLOROPHENYLHYDRAZONE]: 2 µg/mL was the least that counted as inhibitory in [3] (MIC).
In experiment [7], `CN(C)CCCN1c2ccccc2Sc2ccc(Cl)cc21` [CHLORPROMAZINE] returned a minimum inhibitory concentration (MIC) of 4 µg/mL (≈ 12.5 µM).
`CC(C)/N=c1\cc2n(-c3ccc(Cl)cc3)c3ccccc3nc-2cc1Nc1ccc(Cl)cc1` [CLOFAZIMINE]: the minimal inhibitory concentration (MIC) in experiment [7] was determined as 0.025 µg/mL (≈ 0.0528 µM); in experiment [8] it was 0.1 µg/mL (≈ 0.211 µM). Further, the Activity in experiment [9] came out at 15%. The outcome in [10] was inactive.
As for `CN(C)C(=O)/N=N/C(=O)N(C)C` [DIAMIDE], the entries for the “inhibition zone (IZ)” value in experiment [1] and in experiment [2] were 30 mm and 0 mm, respectively. Besides, the Activity in experiment [11] amounted to 35%. The outcome in experiment [12] was inactive.
With `Clc1ccc(COC(Cn2ccnc2)c2ccc(Cl)cc2Cl)cc1` (configuration not stated) [ECONAZOLE], the minimal inhibitory concentration (MIC) in [7] came out at 1.6 µg/mL (≈ 4.19 µM); in experiment [8], 6.4 µg/mL (≈ 16.8 µM).
In experiment [3], `CC[C@@H](CO)NCCN[C@@H](CC)CO` [ETHAMBUTOL] gave a minimal inhibitory concentration (MIC) of 2 µg/mL.
As to `CC1=CC(=O)c2ccccc2C1=O` [MENADIONE], the “inhibition zone (IZ)” value came to 16 mm in experiment [13] and 20 mm in experiment [14]. For the same compound, the figures for the “fold change (FC)” value in experiment [15] and in [16] were 3.5 and 1.3, respectively.
Regarding `Cc1c(C)n2c(CBr)c(C)c(=O)n2c1=O` [MONOBROMOBIMANE], the minimum inhibitory concentration (MIC) in experiment [17] was 500 µM (≈ 136 µg/mL); in experiment [3], 125 µM.
With `CO[C@@H]1[C@@H](OC(N)=O)[C@@H](O)[C@H](Oc2ccc3c(O)c(NC(=O)c4ccc(O)c(CC=C(C)C)c4)c(=O)oc3c2C)OC1(C)C` [NOVOBIOCIN], the MIC in experiment [3] is 2 µg/mL; in experiment [4] it was 1 µg/mL; in experiment [18], 0.5 µg/mL; in experiment [19], 1 µg/mL; in experiment [5], 16 µg/mL (≈ 26.1 µM); in experiment [20] it was 8 µg/mL. Also, the MIC in experiment [6] worked out at 4 µg/mL; in [21] it was 8 µg/mL.
On to `O=[N+]([O-])c1cn2c(n1)OC[C@@H](OCc1ccc(OC(F)(F)F)cc1)C2` [PRETOMANID], for which the MIC in experiment [3] was 0.125 µg/mL; in experiment [5], 0.25 µg/mL (≈ 0.696 µM).
On to `COC(=O)[C@H]1[C@H]2C[C@@H]3c4[nH]c5cc(OC)ccc5c4CCN3C[C@H]2C[C@@H](OC(=O)c2cc(OC)c(OC)c(OC)c2)[C@@H]1OC` [RESERPINE], for which the MIC was 2 µg/mL in experiment [3] and 2 µg/mL (≈ 3.29 µM) in [5].
Regarding `CO[C@H]1/C=C/O[C@@]2(C)Oc3c(C)c(O)c4c(O)c(c(/C=N/N5CCN(C)CC5)c(O)c4c3C2=O)NC(=O)/C(C)=C\C=C\[C@H](C)[C@H](O)[C@@H](C)[C@@H](O)[C@@H](C)[C@H](OC(C)=O)[C@@H]1C` [RIFAMPIN], the MIC in experiment [3] came to 0.0004 µg/mL; in experiment [4] it was 0.0002 µg/mL; in experiment [18], 0.0002 µg/mL; in experiment [19], 0.0004 µg/mL; in experiment [5], 0.0032 µg/mL (≈ 0.00389 µM); in experiment [20], 0.0016 µg/mL. The minimal inhibitory concentration (MIC) stood at 0.0008 µg/mL in [6] and 0.0016 µg/mL in experiment [21].
As for `Oc1cc(Cl)ccc1Oc1ccc(Cl)cc1Cl` [TRICLOSAN], it took 8 µg/mL (≈ 27.6 µM) to inhibit growth in experiment [7] (MIC).
On to `CC(C)[C@@H]1NC(=O)[C@H](C)OC(=O)[C@@H](C(C)C)NC(=O)[C@@H](C(C)C)OC(=O)[C@H](C(C)C)NC(=O)[C@H](C)OC(=O)[C@@H](C(C)C)NC(=O)[C@@H](C(C)C)OC(=O)[C@H](C(C)C)NC(=O)[C@H](C)OC(=O)[C@@H](C(C)C)NC(=O)[C@@H](C(C)C)OC1=O` [VALINOMYCIN], for which the MIC was 0.2 µg/mL in experiment [3] and 0.4 µg/mL (≈ 0.36 µM) in experiment [5].
Consider `CN[C@H](CC(C)C)C(=O)N[C@H]1C(=O)N[C@@H](CC(N)=O)C(=O)N[C@H]2C(=O)N[C@H]3C(=O)N[C@H](C(=O)N[C@H](C(=O)O)c4cc(O)cc(O)c4-c4cc3ccc4O)[C@H](O)c3ccc(c(Cl)c3)Oc3cc2cc(c3O[C@@H]2O[C@H](CO)[C@@H](O)[C@H](O)[C@H]2O[C@H]2C[C@](C)(N)[C@H](O)[C@H](C)O2)Oc2ccc(cc2Cl)[C@H]1O` [VANCOMYCIN], for which the MIC in [3] amounted to 0.25 µg/mL; in [4], 0.25 µg/mL; in experiment [5] it was 4 µg/mL (≈ 2.76 µM); in experiment [20] it was 4 µg/mL.
